{
  "source": "ChEMBL document CHEMBL5126577",
  "about": "“Discovery of honokiol thioethers containing 1,3,4-oxadiazole moieties as potential α-glucosidase and SARS-CoV-2 entry inhibitors” (Bioorg Med Chem, 2022)",
  "key": {"[1]": {"assay": "Inhibition of alpha-glucosidase (unknown origin) using PNPG as substrate at 5 to 45 uM preincubated for 15 mins followed by substrate addition and measured after 10 mins by microplate reader analysis", "settings": "Homo sapiens; dose 5-45 µM, time 25.0 min", "in_short": "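Compounds in DMSO/PBS dilution series were incubated with α-glucosidase (1.0 U/mL in PBS) for 15 min at 37 °C. 1 mM PNPG was added and incubated 10 min, then OD was read at 405 nm. Inhibition % was corrected with PBS-only and enzyme-free blanks. IC50 was calculated, with experiments run in triplicate.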"}, "[2]": {"assay": "Cytotoxicity against human HEK-293T cells overexpressing ACE2 assessed as maximal non-toxic dose incubated for 4 hrs", "assay_type": "toxicity, cell-based"}, "[3]": {"assay": "Cytotoxicity against human L02 cells assessed as cell survival rate at 100 uM by MTT assay", "assay_type": "toxicity, cell-based", "settings": "read-out: Survival"}, "L02": {"test_system": "L02", "assay": "Cytotoxicity against human L02 cells assessed as reduction on cell viability at 3.125 to 100 uM by MTT assay", "assay_type": "toxicity, cell-based", "settings": "l02, 100 µM, dose 3.125-100 µM"}, "[4]": {"molecular_target": "Angiotensin-converting enzyme 2 (Homo sapiens, UniProt Q9BYF1)", "sequence (Q9BYF1 whole entry)": "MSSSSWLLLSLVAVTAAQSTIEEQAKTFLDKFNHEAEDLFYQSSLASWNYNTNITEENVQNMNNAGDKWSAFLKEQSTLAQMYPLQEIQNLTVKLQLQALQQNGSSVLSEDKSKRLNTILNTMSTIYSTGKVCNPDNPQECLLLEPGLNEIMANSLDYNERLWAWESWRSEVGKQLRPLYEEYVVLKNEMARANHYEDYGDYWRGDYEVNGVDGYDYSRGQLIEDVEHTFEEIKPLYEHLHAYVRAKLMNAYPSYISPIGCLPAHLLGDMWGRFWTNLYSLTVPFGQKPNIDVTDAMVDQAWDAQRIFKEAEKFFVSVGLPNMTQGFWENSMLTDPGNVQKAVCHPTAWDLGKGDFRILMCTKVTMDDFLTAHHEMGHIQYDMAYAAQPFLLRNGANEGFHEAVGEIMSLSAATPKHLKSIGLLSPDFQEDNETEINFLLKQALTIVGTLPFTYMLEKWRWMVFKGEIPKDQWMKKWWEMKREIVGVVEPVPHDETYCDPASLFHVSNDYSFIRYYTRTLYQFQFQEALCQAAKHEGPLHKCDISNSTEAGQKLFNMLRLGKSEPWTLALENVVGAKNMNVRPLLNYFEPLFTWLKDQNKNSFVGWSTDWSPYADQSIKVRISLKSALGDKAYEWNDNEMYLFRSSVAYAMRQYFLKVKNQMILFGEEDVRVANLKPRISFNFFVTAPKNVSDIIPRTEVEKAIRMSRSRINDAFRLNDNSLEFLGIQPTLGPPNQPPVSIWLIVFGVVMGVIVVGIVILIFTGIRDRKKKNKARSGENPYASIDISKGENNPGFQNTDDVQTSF", "assay": "Binding affinity to human ACE2 assessed as equilibrium dissociation constant by biolayer interferometry assay", "in_short": "(§1)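 BLI on Ni-NTA biosensors loaded with His-tagged recombinant SARS-CoV-2 spike RBD or human ACE2. Compounds (10 mM DMSO stock) were diluted serially in PBS. Each cycle: PBS equilibration 10 min, baseline 120 s, association 120 s, dissociation in PBS 120 s, all at 30 °C. Curves were double-referenced to blank sensors and PBS, and KD came from a 1:1 binding fit.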"}, "Spike glycoprotein": {"molecular_target": "Spike glycoprotein (Severe acute respiratory syndrome coronavirus 2, UniProt P0DTC2)", "assay": "Binding affinity to SARS-CoV-2 spike protein receptor-binding domain assessed as equilibrium dissociation constant by biolayer interferometry assay", "in_short": "as §1"}},
  "data": [
    {"smiles": "C=CCc1cc(-c2cc(CC=C)c3oc(SCc4nnc(-c5ccc(Br)cc5)o4)nc3c2)c2oc(SCc3nnc(-c4ccc(Br)cc4)o3)nc2c1", "values": [
      {"measurement": "inhibition", "setting": "[1]", "result": 22.4, "unit": "%"},
      {"measurement": "MNTC at 4 h", "setting": "[2]", "result": "> 100", "unit": "µM"}
    ]},
    {"smiles": "C=CCc1cc(CSc2nnc(-c3cccnc3)o2)c(O)c(-c2ccc(O)c(CC=C)c2)c1", "values": [
      {"measurement": "inhibition", "setting": "[1]", "result": 33.2, "unit": "%"},
      {"measurement": "MNTC at 4 h", "setting": "[2]", "result": "> 100", "unit": "µM"},
      {"measurement": "viability at 100 µM", "setting": "[3]", "result": 80, "unit": "%"},
      {"measurement": "Activity", "setting": "L02", "result": "Non-Toxic"},
      {"measurement": "Kd", "setting": "[4]", "result": 16, "unit": "µM"},
      {"measurement": "Kd", "setting": "Spike glycoprotein", "result": 7.29, "unit": "µM"}
    ]},
    {"smiles": "C=CCc1cc(CSc2nnc(-c3cccc(F)c3)o2)c(O)c(-c2ccc(O)c(CC=C)c2)c1", "values": [
      {"measurement": "inhibition", "setting": "[1]", "result": 53.5, "unit": "%"}
    ]},
    {"smiles": "C=CCc1cc(-c2cc(CC=C)c3oc(SCc4nnc(-c5ccc(F)cc5)o4)nc3c2)c2oc(SCc3nnc(-c4ccc(F)cc4)o3)nc2c1", "values": [
      {"measurement": "inhibition", "setting": "[1]", "result": 8.4, "unit": "%"},
      {"measurement": "MNTC at 4 h", "setting": "[2]", "result": "> 100", "unit": "µM"}
    ]},
    {"smiles": "C=CCc1cc(-c2cc(CC=C)c3oc(SCc4nnc(-c5ccccc5F)o4)nc3c2)c2oc(SCc3nnc(-c4ccccc4F)o3)nc2c1", "values": [
      {"measurement": "inhibition", "setting": "[1]", "result": 33.9, "unit": "%"},
      {"measurement": "MNTC at 4 h", "setting": "[2]", "result": "> 100", "unit": "µM"}
    ]},
    {"smiles": "C=CCc1cc(-c2cc(CC=C)c3oc(SCc4nnc(-c5ccc(OC)cc5)o4)nc3c2)c2oc(SCc3nnc(-c4ccc(OC)cc4)o3)nc2c1", "values": [
      {"measurement": "inhibition", "setting": "[1]", "result": 9.9, "unit": "%"},
      {"measurement": "MNTC at 4 h", "setting": "[2]", "result": "> 100", "unit": "µM"}
    ]},
    {"smiles": "C=CCc1cc(CSc2nnc(-c3ccc(Br)cc3)o2)c(O)c(-c2ccc(O)c(CC=C)c2)c1", "values": [
      {"measurement": "inhibition", "setting": "[1]", "result": 3.7, "unit": "%"}
    ]},
    {"smiles": "C=CCc1cc(-c2cc(CC=C)c3oc(SCc4nnc(-c5ccccc5Br)o4)nc3c2)c2oc(SCc3nnc(-c4ccccc4Br)o3)nc2c1", "values": [
      {"measurement": "inhibition", "setting": "[1]", "result": 91.5, "unit": "%"},
      {"measurement": "MNTC at 4 h", "setting": "[2]", "result": "> 100", "unit": "µM"}
    ]},
    {"smiles": "C=CCc1cc(CSc2nnc(-c3ccccc3C)o2)c(O)c(-c2ccc(O)c(CC=C)c2)c1", "values": [
      {"measurement": "inhibition", "setting": "[1]", "result": 64.5, "unit": "%"},
      {"measurement": "MNTC at 4 h", "setting": "[2]", "result": "> 100", "unit": "µM"}
    ]},
    {"smiles": "C=CCc1cc(-c2cc(CC=C)c3oc(SCc4nnc(-c5ccc(Cl)cc5)o4)nc3c2)c2oc(SCc3nnc(-c4ccc(Cl)cc4)o3)nc2c1", "values": [
      {"measurement": "inhibition", "setting": "[1]", "result": 57.9, "unit": "%"},
      {"measurement": "MNTC at 4 h", "setting": "[2]", "result": "> 100", "unit": "µM"}
    ]},
    {"smiles": "C=CCc1cc(-c2cc(CC=C)c3oc(SCc4nnc(-c5cccc(Br)c5)o4)nc3c2)c2oc(SCc3nnc(-c4cccc(Br)c4)o3)nc2c1", "values": [
      {"measurement": "inhibition", "setting": "[1]", "result": 12.4, "unit": "%"},
      {"measurement": "MNTC at 4 h", "setting": "[2]", "result": "> 100", "unit": "µM"}
    ]},
    {"smiles": "C=CCc1cc(CSc2nnc(-c3cccc(OC)c3)o2)c(O)c(-c2ccc(O)c(CC=C)c2)c1", "values": [
      {"measurement": "inhibition", "setting": "[1]", "result": 81.8, "unit": "%"}
    ]},
    {"smiles": "C=CCc1cc(-c2cc(CC=C)c3oc(SCc4nnc(-c5cccc(C)c5)o4)nc3c2)c2oc(SCc3nnc(-c4cccc(C)c4)o3)nc2c1", "values": [
      {"measurement": "inhibition", "setting": "[1]", "result": 95.2, "unit": "%"},
      {"measurement": "MNTC at 4 h", "setting": "[2]", "result": "> 100", "unit": "µM"},
      {"measurement": "viability at 100 µM", "setting": "[3]", "result": 80, "unit": "%"},
      {"measurement": "Activity", "setting": "L02", "result": "Non-Toxic"}
    ]},
    {"smiles": "C=CCc1cc(-c2cc(CC=C)c3oc(SCc4nnc(-c5cccc(OC)c5)o4)nc3c2)c2oc(SCc3nnc(-c4cccc(OC)c4)o3)nc2c1", "values": [
      {"measurement": "inhibition", "setting": "[1]", "result": 95.5, "unit": "%"},
      {"measurement": "MNTC at 4 h", "setting": "[2]", "result": "> 100", "unit": "µM"}
    ]},
    {"smiles": "C=CCc1cc(CSc2nnc(-c3ccccc3)o2)c(O)c(-c2ccc(O)c(CC=C)c2)c1", "values": [
      {"measurement": "inhibition", "setting": "[1]", "result": 69.8, "unit": "%"},
      {"measurement": "MNTC at 4 h", "setting": "[2]", "result": "> 100", "unit": "µM"},
      {"measurement": "viability at 100 µM", "setting": "[3]", "result": 80, "unit": "%"},
      {"measurement": "Activity", "setting": "L02", "result": "Non-Toxic"},
      {"measurement": "Kd", "setting": "[4]", "result": 14, "unit": "µM"},
      {"measurement": "Kd", "setting": "Spike glycoprotein", "result": 6.94, "unit": "µM"}
    ]},
    {"smiles": "C=CCc1cc(-c2cc(CC=C)c3oc(SCc4nnc(-c5ccccc5Cl)o4)nc3c2)c2oc(SCc3nnc(-c4ccccc4Cl)o3)nc2c1", "values": [
      {"measurement": "inhibition", "setting": "[1]", "result": 19.4, "unit": "%"},
      {"measurement": "MNTC at 4 h", "setting": "[2]", "result": "> 100", "unit": "µM"}
    ]},
    {"smiles": "C=CCc1cc(CSc2nnc(-c3ccccc3F)o2)c(O)c(-c2ccc(O)c(CC=C)c2)c1", "values": [
      {"measurement": "MNTC at 4 h", "setting": "[2]", "result": "> 100", "unit": "µM"}
    ]},
    {"smiles": "C=CCc1cc(CSc2nnc(-c3ccc(Cl)cc3)o2)c(O)c(-c2ccc(O)c(CC=C)c2)c1", "values": [
      {"measurement": "inhibition", "setting": "[1]", "result": 7.1, "unit": "%"}
    ]},
    {"smiles": "C=CCc1cc(CSc2nnc(-c3ccc([N+](=O)[O-])cc3)o2)c(O)c(-c2ccc(O)c(CC=C)c2)c1", "values": [
      {"measurement": "inhibition", "setting": "[1]", "result": 79.5, "unit": "%"}
    ]},
    {"smiles": "C=CCc1cc(-c2cc(CC=C)c3oc(SCc4nnc(-c5ccccc5)o4)nc3c2)c2oc(SCc3nnc(-c4ccccc4)o3)nc2c1", "values": [
      {"measurement": "inhibition", "setting": "[1]", "result": 6.3, "unit": "%"},
      {"measurement": "MNTC at 4 h", "setting": "[2]", "result": "> 100", "unit": "µM"}
    ]},
    {"smiles": "C=CCc1cc(CSc2nnc(-c3ccccc3Cl)o2)c(O)c(-c2ccc(O)c(CC=C)c2)c1", "values": [
      {"measurement": "inhibition", "setting": "[1]", "result": 64.5, "unit": "%"},
      {"measurement": "MNTC at 4 h", "setting": "[2]", "result": "> 100", "unit": "µM"}
    ]},
    {"smiles": "C=CCc1cc(-c2cc(CC=C)c3oc(SCc4nnc(-c5ccccc5OC)o4)nc3c2)c2oc(SCc3nnc(-c4ccccc4OC)o3)nc2c1", "values": [
      {"measurement": "inhibition", "setting": "[1]", "result": 25.2, "unit": "%"},
      {"measurement": "MNTC at 4 h", "setting": "[2]", "result": "> 100", "unit": "µM"}
    ]},
    {"smiles": "C=CCc1cc(-c2cc(CC=C)c3oc(SCc4nnc(-c5cccc(F)c5)o4)nc3c2)c2oc(SCc3nnc(-c4cccc(F)c4)o3)nc2c1", "values": [
      {"measurement": "inhibition", "setting": "[1]", "result": 14.6, "unit": "%"},
      {"measurement": "MNTC at 4 h", "setting": "[2]", "result": "> 100", "unit": "µM"}
    ]},
    {"smiles": "C=CCc1cc(CSc2nnc(-c3cccc(C)c3)o2)c(O)c(-c2ccc(O)c(CC=C)c2)c1", "values": [
      {"measurement": "inhibition", "setting": "[1]", "result": 78.2, "unit": "%"}
    ]},
    {"smiles": "C=CCc1ccc(O)c(-c2ccc(O)c(CC=C)c2)c1", "note": "[HONOKIOL]", "values": [
      {"measurement": "inhibition", "setting": "[1]", "result": 17.1, "unit": "%"},
      {"measurement": "MNTC at 4 h", "setting": "[2]", "result": 50, "unit": "µM"},
      {"measurement": "Kd", "setting": "Spike glycoprotein", "result": 25, "unit": "µM"}
    ]},
    {"smiles": "C=CCc1cc(-c2cc(CC=C)c3oc(SCc4nnc(-c5cccc(Cl)c5)o4)nc3c2)c2oc(SCc3nnc(-c4cccc(Cl)c4)o3)nc2c1", "values": [
      {"measurement": "inhibition", "setting": "[1]", "result": 10.4, "unit": "%"},
      {"measurement": "MNTC at 4 h", "setting": "[2]", "result": "> 100", "unit": "µM"}
    ]},
    {"smiles": "C=CCc1cc(-c2cc(CC=C)c3oc(SCc4nnc(-c5ccc(C)cc5)o4)nc3c2)c2oc(SCc3nnc(-c4ccc(C)cc4)o3)nc2c1", "values": [
      {"measurement": "inhibition", "setting": "[1]", "result": 13.5, "unit": "%"},
      {"measurement": "MNTC at 4 h", "setting": "[2]", "result": "> 100", "unit": "µM"}
    ]},
    {"smiles": "C=CCc1cc(CSc2nnc(-c3ccc(C)cc3)o2)c(O)c(-c2ccc(O)c(CC=C)c2)c1", "values": [
      {"measurement": "inhibition", "setting": "[1]", "result": 6.7, "unit": "%"}
    ]},
    {"smiles": "C=CCc1cc(-c2cc(CC=C)c3oc(SCc4nnc(-c5ccccc5C)o4)nc3c2)c2oc(SCc3nnc(-c4ccccc4C)o3)nc2c1", "values": [
      {"measurement": "MNTC at 4 h", "setting": "[2]", "result": "> 100", "unit": "µM"}
    ]}
  ]
}
